According to ChEMBL document CHEMBL1154527, “Tethered indoles as functionalizable ligands for the estrogen receptor” (Bioorg Med Chem Lett, 2009):

Legend:
[1] = target: Estrogen receptor beta (Homo sapiens) (UniProt Q92731); assay: Relative binding affinity to ERbeta by radiometric binding assay relative to estradiol
Summary of the method: (§1)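 RBA values for the PAMAM-dendrimer conjugate are calculated from the concentration of attached ligand rather than that of the conjugate.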

[2] = target: T1, Estrogen receptor (Homo sapiens) (UniProt P03372); assay: Relative binding affinity to ERalpha by radiometric binding assay relative to estradiol; summary of the method: as §1
T1 sequence (whole entry): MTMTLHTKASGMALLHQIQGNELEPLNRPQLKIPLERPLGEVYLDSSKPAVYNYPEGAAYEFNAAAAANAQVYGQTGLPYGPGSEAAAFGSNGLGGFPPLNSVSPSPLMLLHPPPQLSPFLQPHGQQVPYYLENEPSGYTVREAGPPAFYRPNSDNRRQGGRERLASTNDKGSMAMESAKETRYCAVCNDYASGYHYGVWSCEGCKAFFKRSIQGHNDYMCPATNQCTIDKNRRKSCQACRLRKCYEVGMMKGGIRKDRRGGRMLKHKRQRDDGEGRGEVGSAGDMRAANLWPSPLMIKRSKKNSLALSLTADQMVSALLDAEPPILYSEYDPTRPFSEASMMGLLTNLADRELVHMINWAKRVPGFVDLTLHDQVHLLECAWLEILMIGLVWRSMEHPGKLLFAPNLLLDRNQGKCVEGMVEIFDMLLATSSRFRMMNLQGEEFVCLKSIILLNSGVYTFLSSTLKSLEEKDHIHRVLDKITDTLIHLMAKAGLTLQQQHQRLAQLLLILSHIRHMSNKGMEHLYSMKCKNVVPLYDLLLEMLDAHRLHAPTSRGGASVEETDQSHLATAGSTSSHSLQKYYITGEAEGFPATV

Chain of Estrogen receptor beta (Homo sapiens) (Q92731 whole entry): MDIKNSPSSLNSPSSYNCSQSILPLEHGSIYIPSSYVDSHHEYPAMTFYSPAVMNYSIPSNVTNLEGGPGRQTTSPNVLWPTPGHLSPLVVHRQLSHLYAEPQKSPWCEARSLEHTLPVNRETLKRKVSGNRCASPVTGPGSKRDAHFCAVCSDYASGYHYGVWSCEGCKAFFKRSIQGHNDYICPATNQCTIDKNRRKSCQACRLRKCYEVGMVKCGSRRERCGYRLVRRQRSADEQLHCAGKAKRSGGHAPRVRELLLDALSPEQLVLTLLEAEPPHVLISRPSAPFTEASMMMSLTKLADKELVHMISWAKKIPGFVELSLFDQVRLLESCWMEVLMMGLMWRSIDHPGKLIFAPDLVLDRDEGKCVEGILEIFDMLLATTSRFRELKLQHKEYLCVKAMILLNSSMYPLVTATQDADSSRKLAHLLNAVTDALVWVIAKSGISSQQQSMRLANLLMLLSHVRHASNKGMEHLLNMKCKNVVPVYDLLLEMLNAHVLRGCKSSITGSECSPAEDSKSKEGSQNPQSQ

| Compound | relative binding affinity (RBA) [1] | relative binding affinity (RBA) [2] |
| --- | --- | --- |
| Cc1ccc(C(=O)NCCCCn2c(-c3ccc(O)cc3)c(C)c3cc(O)ccc32)cc1 | 0.048 | – |
| CC(=O)NCCNCc1ccc(OCCCn2c(-c3ccc(O)cc3)c(C)c3cc(O)ccc32)cc1 | 0.24 | 2.17 |
| CCCCOc1ccc(Cn2c(-c3ccc(O)cc3)c(C)c3cc(O)ccc32)cc1 | 1.2 | – |
| CCCCOCCCCCCn1c(-c2ccc(O)cc2)c(C)c2cc(O)ccc21 | 3 | – |
| CCSC(SCC)c1ccc(OCCCn2c(-c3ccc(O)cc3)c(C)c3cc(O)ccc32)cc1 | 0.084 | – |
| Cc1c(-c2ccc(O)cc2)n(Cc2ccc(O)cc2)c2ccc(O)cc12 | 1 | 10 |
| COCCCCCCn1c(-c2ccc(O)cc2)c(C)c2cc(O)ccc21 | 2 | 11 |
| Cc1c(-c2ccc(O)cc2)n(CCCCCCO)c2ccc(O)cc12 | 1.4 | 13 |
| COc1ccc(Cn2c(-c3ccc(O)cc3)c(C)c3cc(O)ccc32)cc1 | 6.5 | 11 |
